Each structure is given as a SMILES string.

UDP-galactopyranose mutase, sequence (P9WIQ1 whole entry): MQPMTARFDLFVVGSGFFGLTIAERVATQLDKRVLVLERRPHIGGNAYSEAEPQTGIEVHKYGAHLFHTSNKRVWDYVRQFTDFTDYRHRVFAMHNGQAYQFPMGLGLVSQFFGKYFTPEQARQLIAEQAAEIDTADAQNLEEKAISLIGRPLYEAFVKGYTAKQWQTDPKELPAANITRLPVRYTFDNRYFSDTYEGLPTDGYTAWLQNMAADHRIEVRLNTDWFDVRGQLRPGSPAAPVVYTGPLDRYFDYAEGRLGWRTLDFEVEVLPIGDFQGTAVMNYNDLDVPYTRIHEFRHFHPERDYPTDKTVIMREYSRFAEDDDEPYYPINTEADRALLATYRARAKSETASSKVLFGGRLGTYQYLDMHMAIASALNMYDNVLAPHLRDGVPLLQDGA

The test system of one data set is Mycobacterium tuberculosis. Put plainly: Viable Mycobacterium tuberculosis in lungs of infected Mice after an 8-day drug treatment; Dose is 150 mg/kg. Type of data set: functional, Lung.
Settings: not given
An outline of the steps: (§1)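 C57BL/6 interferon-γ gene-depleted (GKO) mice infected by low-dose aerosol. Eight daily treatments started 18 days postinfection. At day 28, lung and spleen homogenates serially diluted onto Middlebrook 7H11 agar and incubated 4 weeks at 37 °C. CFU log-transformed and reported ±SEM; one-way Dunnett multiple-comparison ANOVA, significance at 95% confidence.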
In turn, `Cc1ncc([N+](=O)[O-])n1CCO` [METRONIDAZOLE] registered an Activity of 8.5 log CFU.

Test system in the next data set: not listed separately
Description: The protein binding is expressed as percent bound as determined by VolSurf. The note with it: read-out: Protein binding (converted). Type of data set: ADME.
As for `CN(C(=O)c1ccc([N+](=O)[O-])o1)c1ccccc1`, the fraction unbound was 0.332.
Turning to `COc1ccc(CCNC(=O)c2ccc([N+](=O)[O-])o2)cc1OC`, the fraction unbound is 0.303.
Still for that read-out and setting: then `O=C(Nc1cc[nH]n1)c1ccc([N+](=O)[O-])o1`, with 0.513; and `O=C(NC1CCCCC1)c1ccc([N+](=O)[O-])o1`, with 0.352.
Same read-out and setting: then `O=C(NC1CCc2ccccc21)c1ccc([N+](=O)[O-])o1` (stereo unspecified), with 0.23; and `COc1cccc(CNC(=O)c2ccc([N+](=O)[O-])o2)c1OC`, with 0.356; and `COc1ccc(NC(=O)c2ccc([N+](=O)[O-])o2)cc1`, with 0.369.
With `O=C(Nc1cccnc1)c1ccc([N+](=O)[O-])o1`, the fraction unbound is 0.447.
For `O=C(Nc1cccc(OCc2ccccc2)c1)c1ccc([N+](=O)[O-])o1`, the fraction unbound was 0.13.
On to `COc1cccc2sc(NC(=O)c3ccc([N+](=O)[O-])o3)nc12`, for which the fraction unbound was 0.257.
On the same count and under the same terms, then `COc1cccc(NC(=O)c2ccc(S(=O)(=O)c3ccccc3)o2)c1`, with 0.485; and `O=C(Nc1ccccn1)c1ccc([N+](=O)[O-])o1`, with 0.438.
Take `O=C(NCc1ccccn1)c1ccc([N+](=O)[O-])o1`: the fraction unbound is 0.427.
For `O=C(NCc1ccccc1Cl)c1ccc([N+](=O)[O-])o1`, the fraction unbound was 0.313.
Still for that read-out and setting: then `COc1ccc(CCNC(=O)c2ccc([N+](=O)[O-])o2)cc1`, with 0.288; and `COc1cccc(NC(=O)c2ccc([S+]([O-])c3ccccc3)o2)c1` (stereo unspecified), with 0.39.
Still for that read-out and setting: then `COc1ccc(CNC(=O)c2ccc([N+](=O)[O-])o2)cc1OC`, with 0.363; and `O=C(NCc1ccco1)c1ccc([N+](=O)[O-])o1`, with 0.38.

The test system of a further data set is Mycobacterium tuberculosis. Description: Viable Mycobacterium tuberculosis in spleen of infected Mice after an 8-day drug treatment; Dose is 300 mg/kg. Type of data set: functional.
Settings: not given
An outline of the steps: as §1
For the compound `COc1ccc(CNC(=O)c2ccc([N+](=O)[O-])o2)cc1OC`, the Activity is recorded as 6 log CFU.

The next data set concerns Vero. Description: Selectivity is the ratio of cytotoxicity compared to TBMIC. Type of data set: functional.
Settings: not given
The procedure, abridged: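 Ratio of VERO cell toxicity IC50 to M. tuberculosis H37Ra MIC. VERO monolayers were exposed to 3-fold compound dilutions for 72 h, and viability was read by tetrazolium reduction at 490 nm, with untreated and SDS-lysed cells as 0% and 100%. MIC was by microbroth dilution in 7H9 (OD650 0.01 inoculum), 37 °C for 8 days, with visual 90% growth inhibition.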
Regarding `CN(C(=O)c1ccc([N+](=O)[O-])o1)c1ccccc1`, the Selectivity index was determined as 7.6.
On the same count and under the same terms, the figure for `COc1ccc(CCNC(=O)c2ccc([N+](=O)[O-])o2)cc1OC` is 68.6; for `O=C(Nc1cc[nH]n1)c1ccc([N+](=O)[O-])o1` it is 1.2.
In the case of `O=C(NC1CCCCC1)c1ccc([N+](=O)[O-])o1`, the Selectivity index was determined as 2.9.
The same measure, in the same setting: the figure for `O=C(NC1CCc2ccccc21)c1ccc([N+](=O)[O-])o1` (stereo unspecified) is 3.3.
Still for that read-out and setting: then `COc1ccc(NC(=O)c2ccc([N+](=O)[O-])o2)cc1`, with 53.6.
Take `O=C(Nc1cccnc1)c1ccc([N+](=O)[O-])o1`: the Selectivity index was determined as 2.1.
On the same count and under the same terms, then `COc1cccc(NC(=O)c2ccc(S(=O)(=O)c3ccccc3)o2)c1`, with 4.1; and `O=C(Nc1ccccn1)c1ccc([N+](=O)[O-])o1`, with 3.5; and `O=C(NCc1ccccc1Cl)c1ccc([N+](=O)[O-])o1`, with 7.3.
The same measure, in the same setting: the figure for `COc1ccc(CCNC(=O)c2ccc([N+](=O)[O-])o2)cc1` is 25.6; for `COc1cccc(NC(=O)c2ccc([S+]([O-])c3ccccc3)o2)c1` (stereo unspecified) it is 10.4.
Same read-out and setting: then `COc1ccc(CNC(=O)c2ccc([N+](=O)[O-])o2)cc1OC`, with 90.9.
In the case of `O=C(NCc1ccco1)c1ccc([N+](=O)[O-])o1`, the Selectivity index is 0.7.

The test system of another data set is Mycobacterium tuberculosis. Description: Activity against Mycobacterium tuberculosis H37Ra. Type of data set: functional.
Settings: not given
An outline of the steps:
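Microbroth dilution in microtiter plates. H37Ra grown in Middlebrook 7H9 to OD650 0.4-0.6, then diluted to OD650 0.01. 100 µL of cells added to serial compound dilutions and incubated 37 °C for 8 days, growth read visually. MIC90 taken as wells with >90% growth inhibition; isoniazid positive control on every plate.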
On to `CN(C(=O)c1ccc([N+](=O)[O-])o1)c1ccccc1`, for which the TBMIC was 3.12 µg/mL.
On the same count and under the same terms, the figure for `COc1ccc(CCNC(=O)c2ccc([N+](=O)[O-])o2)cc1OC` is 0.4 µg/mL.
On the same count and under the same terms, the figure for `O=C(Nc1cc[nH]n1)c1ccc([N+](=O)[O-])o1` is 6.25 µg/mL; for `O=C(NC1CCCCC1)c1ccc([N+](=O)[O-])o1` it is 3.1 µg/mL.
Still for that read-out and setting: then `O=C(NC1CCc2ccccc21)c1ccc([N+](=O)[O-])o1` (stereo unspecified), with 3.1 µg/mL; and `COc1cccc(CNC(=O)c2ccc([N+](=O)[O-])o2)c1OC`, with 1.2 µg/mL; and `COc1ccc(NC(=O)c2ccc([N+](=O)[O-])o2)cc1`, with 0.4 µg/mL.
`O=C(Nc1cccnc1)c1ccc([N+](=O)[O-])o1` gave a TBMIC of 6.25 µg/mL.
On to `O=C(Nc1cccc(OCc2ccccc2)c1)c1ccc([N+](=O)[O-])o1`, for which the TBMIC stood at 12.5 µg/mL.
Still for that read-out and setting: the figure for `COc1cccc2sc(NC(=O)c3ccc([N+](=O)[O-])o3)nc12` is 1.6 µg/mL.
Turning to `COc1cccc(NC(=O)c2ccc(S(=O)(=O)c3ccccc3)o2)c1`, the TBMIC is 6.25 µg/mL.
The same measure, in the same setting: then `O=C(Nc1ccccn1)c1ccc([N+](=O)[O-])o1`, with 3.12 µg/mL; and `O=C(NCc1ccccn1)c1ccc([N+](=O)[O-])o1`, with 0.8 µg/mL.
On the same count and under the same terms, the figure for `O=C(NCc1ccccc1Cl)c1ccc([N+](=O)[O-])o1` is 1.6 µg/mL; for `COc1ccc(CCNC(=O)c2ccc([N+](=O)[O-])o2)cc1` it is 0.8 µg/mL; for `COc1cccc(NC(=O)c2ccc([S+]([O-])c3ccccc3)o2)c1` (stereo unspecified) it is 6.25 µg/mL.
On the same count and under the same terms, the figure for `COc1ccc(CNC(=O)c2ccc([N+](=O)[O-])o2)cc1OC` is 0.2 µg/mL.
`O=C(NCc1ccco1)c1ccc([N+](=O)[O-])o1` displayed a TBMIC of 6.25 µg/mL.

For a further data set, the system named is Mycobacterium tuberculosis. Put plainly: Viable Mycobacterium tuberculosis in lungs of infected Mice after an 8-day drug treatment; Dose is 300 mg/kg. Type of data set: functional, Lung.
Settings: not given
An outline of the steps:
as §1
As for `COc1ccc(CNC(=O)c2ccc([N+](=O)[O-])o2)cc1OC`, the Activity came to 6.5 log CFU.

The next data set has as its system Mycobacterium tuberculosis. Description: Viable Mycobacterium tuberculosis in spleen of infected Mice after an 8-day drug treatment; Dose is 150 mg/kg. Type of data set: functional.
Settings: not given
An outline of the steps: as §1
Consider `Cc1ncc([N+](=O)[O-])n1CCO` [METRONIDAZOLE], for which the Activity turned out to be 6.9 log CFU.

A further data set has as its target UDP-galactopyranose mutase (Mycobacterium tuberculosis, UniProt P9WIQ1). Put plainly: Inhibition of Mycobacterium tuberculosis UDP-galactose mutase expressed in Escherichia coli UDP-6 [3H]- Galf. More on the design: species or system H37Rv.
Settings: not given
An outline of the steps: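 Reverse-direction radiometric Glf assay on crude soluble enzyme extract, preactivated 30 min at 37 °C in 25 mM MOPS with NADH and FAD. Each 25 µL well held MOPS pH 7.2, MgCl2, NADH, FAD, 2.3 µg protein, 20 pmol UDP-6-[3H]Galf and 1 µL DMSO. Inhibitors at 100-6.3 µM; reaction 5-20 min. Conversion read by HPLC or periodate filter-plate counting; IC50 calculated.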
For `CN(C(=O)c1ccc([N+](=O)[O-])o1)c1ccccc1`, it took 260 µM to reach half-maximal inhibition (IC50).
Same read-out and setting: then `COc1ccc(CCNC(=O)c2ccc([N+](=O)[O-])o2)cc1OC`, with 165 µM; and `O=C(Nc1cc[nH]n1)c1ccc([N+](=O)[O-])o1`, with 729 µM; and `O=C(NC1CCCCC1)c1ccc([N+](=O)[O-])o1`, with 281 µM.
Still for that read-out and setting: the figure for `O=C(NC1CCc2ccccc21)c1ccc([N+](=O)[O-])o1` (stereo unspecified) is 264 µM; for `COc1cccc(CNC(=O)c2ccc([N+](=O)[O-])o2)c1OC` it is 464 µM; for `COc1ccc(NC(=O)c2ccc([N+](=O)[O-])o2)cc1` it is 160 µM.
With `O=C(Nc1cccnc1)c1ccc([N+](=O)[O-])o1`, 206 µM corresponded to half-maximal inhibition (IC50). The IC50 values of the last two compounds are within 1.5-fold of each other.
Still for that read-out and setting: the figure for `O=C(Nc1cccc(OCc2ccccc2)c1)c1ccc([N+](=O)[O-])o1` is 82.8 µM; for `COc1cccc2sc(NC(=O)c3ccc([N+](=O)[O-])o3)nc12` it is 210 µM.
As for `COc1cccc(NC(=O)c2ccc(S(=O)(=O)c3ccccc3)o2)c1`, the midpoint of inhibition, the IC50, lay at 64.4 µM.
Regarding `O=C(Nc1ccccn1)c1ccc([N+](=O)[O-])o1`, the IC50 – broadly, the concentration needed to halve the response being measured – is 227 µM.
In the case of `O=C(NCc1ccccn1)c1ccc([N+](=O)[O-])o1`, the half-inhibitory concentration (IC50) is 481 µM. This IC50 is about 2.1-fold higher than that of the compound before.
Compound `O=C(NCc1ccccc1Cl)c1ccc([N+](=O)[O-])o1` showed an IC50 of 53.4 µM.
The compound `COc1ccc(CCNC(=O)c2ccc([N+](=O)[O-])o2)cc1` showed an IC50 of 58.6 µM.
As for `COc1ccc(CNC(=O)c2ccc([N+](=O)[O-])o2)cc1OC`, the IC50 was 75.1 µM.
On the same count and under the same terms, the figure for `O=C(NCc1ccco1)c1ccc([N+](=O)[O-])o1` is 246 µM.

The values above are taken from ChEMBL document CHEMBL1138787, “Synthesis and evaluation of nitrofuranylamides as novel antituberculosis agents” (J Med Chem, 2004).
